High-throughput results as filed in PubChem BioAssay.
Most compounds without a hit are left out; they make up all but 3.8% or so of the library.
XiGFP reactiv – X-chromosome reactivation activator; hit rate 0.055% among 360,000; AID 743238; activation, % at 7.58 µM; XiGFP mouse fibroblasts, % GFP-positive cells imaging, 3 d; cells co-treated with 5-aza-dC sensitizer; scaled so ellipticine positive control = 100%;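 active means mean normalized replicate activation at least 10% and every replicate at or above 10%; inconclusive means only one of the two criteria met; inactive means mean below 10% and not all replicates reach 10%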;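 further: 0% = median of on-plate neutral control wells and 100% = ellipticine 6 µM median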
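Material: SV40-immortalized XiGFP fibroblast cells, line 68-5-11 | Buffer or medium: DMEM containing 5-aza-dC | Dosing: One concentration, pinned | Times: 3 d treatment, 15 min room-temperature fixation | Controls: Ellipticine 6 µM positive control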
FN deposition inh – fibronectin deposition inhibition; AH1F fibroblasts, Alexa488-fibronectin deposition fluorescence, overnight; inhibition, % at 12.6 µM; hit rate 0.086% among 350,000; AID 743247;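 active means mean inhibition across replicates of 30% or more, regardless of how many single replicates reach that level; inconclusive means mean under 30% yet at least half of replicates reach 30%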;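 further: positive control wells lacked labelled fibronectin entirely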
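Test system: AH1F fibroblast monolayer depositing Alexa488-labelled fibronectin into matrix. Input: 10000 cells per well. Technique: fluorescence, ex 485 nm, em 525 nm. Buffer or medium: DMEM plus 2% serum, read in PBS. Timing: 1 h cell adhesion before compound, then overnight fibronectin incubation. Compound: single dose, pinned. Read-out basis: inhibition from reduced deposited-fibronectin fluorescence.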
DENV2 CPE rescue – DENV2-induced cell death inhibition | DENV2-infected cells, cytopathic effect rescue, plate reader | CPE inhibition, % at 9.99 µM | hit rate 1.7% among 350,000; in the data active means CPE inhibition above about 20%, passing the limit was not always enough; inconclusive means no clear call, values can overlap the other calls; tested in BHK-21 cells;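 further: 0% = median of neutral control wells and 100% = median of positive control wells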
SIRT5 block – inhibitors of human sirtuin-5 desuccinylase; Q9NXA8; Purified SirT5, succinyl-peptide AMC, trypsin-coupled fluorescence; inhibition, % at 15 µM; hit rate 1.1% among 330,000; in the data active means inhibition above about 15%; inconclusive means no clear call, values can overlap the other calls
Target sequence (Q9NXA8 whole entry, looked up): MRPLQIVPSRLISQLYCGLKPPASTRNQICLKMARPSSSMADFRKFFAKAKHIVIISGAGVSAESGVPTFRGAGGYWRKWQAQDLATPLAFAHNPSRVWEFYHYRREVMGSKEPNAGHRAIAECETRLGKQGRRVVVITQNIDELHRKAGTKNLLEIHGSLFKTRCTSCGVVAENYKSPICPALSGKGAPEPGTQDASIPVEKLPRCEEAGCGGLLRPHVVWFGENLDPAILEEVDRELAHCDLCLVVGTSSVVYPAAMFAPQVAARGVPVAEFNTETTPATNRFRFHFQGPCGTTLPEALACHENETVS
FGF22 binding – shifts melting point of recombinant human FGF22. Q9HCT0. recombinant FGF22 thermal shift, SYPRO orange fluorescence; percent of sucrose octasulfate shift, DMSO zero. activity (Tm shift, normalised), % at 9.99 µM. hit rate 1.5% among 340,000. AID 651658;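 active means mean Tm shift, scaled 0 neutral to 100 positive control, at about 1.3% or above, every replicate too, limit read from the data; inconclusive means no clear call, values can overlap the other calls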
Target sequence (Q9HCT0 whole entry, looked up): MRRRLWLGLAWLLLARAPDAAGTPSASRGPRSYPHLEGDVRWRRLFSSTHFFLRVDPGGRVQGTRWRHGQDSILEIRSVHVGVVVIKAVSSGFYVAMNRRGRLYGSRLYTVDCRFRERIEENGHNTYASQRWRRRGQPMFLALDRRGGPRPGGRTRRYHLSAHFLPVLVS
ARNT TACC3 PPI – disruptors of human ARNT/TACC3 interaction. Q9Y6A5. AlphaScreen His-ARNT PAS-B/GST-TACC3 binding, luminescence; TACC3 fragment carries E629A point mutation. inhibition, % at 9.99 µM. hit rate 0.66% among 390,000;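 active means mean inhibition of replicates at least 50% and at least half of replicates each reaching 50%; inconclusive means half or more replicates reach 50% but mean below 50%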;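 further: 0% = complete ARNT plus TACC3 wells and 100% = ARNT alone without TACC3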
The depositor's hits bear a star; ? = inconclusive; / = no result given.

SMILES	XiGFP reactiv	FN deposition inh	DENV2 CPE rescue	SIRT5 block	FGF22 binding	ARNT TACC3 PPI
O=C1NCCC12C(=O)Nc1ccccc12 (configuration not stated)	/	/	19	/	0	4
CC(C)C#Cc1ccc([C@@H]2[C@H](CO)N3C(=O)CN(C(=O)NC4CCCC4)C[C@@H]23)cc1	0	1	1	25*	0	/
COC(=O)[C@]1(Cc2ccccc2)N[C@H](CN(C)C(C)=O)[C@@H]2C(=O)N(C)C(=O)[C@@H]21	0	-8	23*	/	1	-8
CN1C(=O)c2cc(NC(=O)C3CCC3)ccc2OC[C@H]2O[C@H](CC(=O)NCCc3ccncc3)CC[C@H]21	0	-1	?	4	0	/
C[C@@H]1CCCCO[C@@H](CN(C)Cc2ccccc2)[C@H](C)CN([C@@H](C)CO)C(=O)c2cc(NC(=O)Cc3ccccc3)ccc2O1	0	20	18	1	0	-4
N/C(=N\OC(=O)CCCOc1ccccc1)c1ccc([N+](=O)[O-])cc1	0	-15	-8	0	43*	1
O=C(NC(C(=O)N/N=C/c1cccc2ccccc12)c1n[nH]c(=O)c2ccccc12)c1ccccc1 (configuration not stated)	/	/	/	/	/	4
CC(=O)N1CCN(c2ccc([N+](=O)[O-])cc2C#N)CC1	0	-1	-2	6	0	-2
C[C@@]12C(=O)OC(=O)[C@]1(C)C1CCC2O1	0	41*	8	-2	0	-4
COCCSc1ccccc1C(=O)N1CCN(c2ccccc2)CC1	0	2	-7	-1	0	-1
CCNc1nc(N)c(C(=O)C23CC4CC(CC(C4)C2)C3)s1	0	-1	53*	-1	0	-7
NC(=O)c1ccsc1NC(=O)COC(=O)[C@@H]1CCCN1C(=O)c1cccs1	0	4	122*	-1	0	-1
COc1ccccc1NC(=O)c1cc2c(CO)cnc(C)c2oc1=Nc1cc(OC)c(OC)c(OC)c1	0	17	1	0	0	-10
Cc1ccc(S(=O)(=O)Cc2ccccc2Cl)cc1	0	-4	29*	1	0	-12
CC(C)c1ccc(NC(=O)Nc2nc(C(C)N)cs2)cc1 (configuration not stated)	0	1	-10	/	0	/
CNC[C@@H]1OCCCC[C@H](C)Oc2ccc(NC(=O)Cc3ccccc3)cc2C(=O)N([C@@H](C)CO)C[C@H]1C	0	/	44*	-1	0	0
C[C@H]1CN([C@@H](C)CO)C(=O)c2cccc(NC(=O)Nc3ccc4c(c3)OCO4)c2O[C@H]1CN(C)Cc1ccc2c(c1)OCO2	1	/	27*	1	0	10
CN1CCN(C(=O)C[C@@H]2CC[C@@H]3[C@H](COC[C@H](O)CN3S(=O)(=O)c3cccc(Cl)c3)O2)CC1	0	2	-2	-4	0	-11
C/C=C/c1ccc([C@H]2[C@@H](CO)N(CCC)[C@H]2CNC(=O)CN2CCOCC2)cc1	0	-2	?	3	/	/
CCNC(=O)CSc1nnc(CN2CCCCCC2=O)n1-c1ccccn1	0	4	4	-2	43*	4
CC1CCN(S(=O)(=O)c2ccc(C(=O)N(C)C3CCS(=O)(=O)C3)cc2)CC1 (configuration not stated)	0	-3	-6	25*	0	-2
C[C@@H]1CN([C@H](C)CO)C(=O)c2cc(NC(=O)CCN3CCOCC3)ccc2O[C@H]1CN(C)C(=O)Nc1ccc(F)cc1	0	1	?	-3	0	-3
Cc1cc(C)cc(OCC(=O)Nc2ccc3c(c2)OCCO3)c1	0	-10	15	0	43*	7
CCOC(=O)CC1(CCc2ccccc2)Oc2ccccc2N1S(=O)(=O)c1ccc(C)cc1 (configuration not stated)	0	-3	-3	2	0	/
CCCC(=O)Nc1nc(-c2ccc(Cl)s2)cs1	0	16	8	-3	0	-12
